Measurements reported in paper PMC3103858 (Chemistry & biology, 2011).
Blank lines part the entries; values can stand above or below the compound they belong to.

How the values were obtained:
[1] = tested on: p53-dependent p21 luciferase activity; test: p21 luciferase assay of doxorubicin-induced p53 activation in U2OS cells; format: cell-based, human
[2] = tested on: U2OS cells; test: BRDU incorporation cell cycle assay; format: cell-based, human
Outline: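 U2OS cells in DMEM with 10% FBS were seeded at 1×10^5/ml. After 12 h, they got test compound (50 μM) with or without doxorubicin (5 μM); DMSO and untreated cells were controls. BrdU was added for the 24 h treatment. Cells were fixed, probed with anti-BrdU antibody, then peroxidase. Colour was developed with TMB, stopped, and read as OD at 450 nm.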

[3] = tested on: p53; test: western blot analysis of doxorubicin-treated U2OS cells; format: cell-based, human
Outline: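 U2OS cells were grown in DMEM with 10% FBS and antibiotics, then exposed 24 h to doxorubicin ± test compound (50 or 100 μM). Lysates were sonicated and cleared at 14,000 rpm for 30 min at 4°C. 30–50 μg protein was run on SDS-PAGE and moved to nitrocellulose, blocked in 5% milk/PBS, probed with primary then HRP secondary (60 min, RT), and developed by ECL.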

[4] = target: p53 binding to CBP (Homo sapiens, UniProt Q92793); test: HA-CBP and Flag-p53 pull-down assay in HEK 293T cells; format: cell-based; conditions: HA-CBP and Flag-p53 over-expressed in 293T cells, doxorubicin treatment
Sequence of p53 binding to CBP (Q92793 whole entry): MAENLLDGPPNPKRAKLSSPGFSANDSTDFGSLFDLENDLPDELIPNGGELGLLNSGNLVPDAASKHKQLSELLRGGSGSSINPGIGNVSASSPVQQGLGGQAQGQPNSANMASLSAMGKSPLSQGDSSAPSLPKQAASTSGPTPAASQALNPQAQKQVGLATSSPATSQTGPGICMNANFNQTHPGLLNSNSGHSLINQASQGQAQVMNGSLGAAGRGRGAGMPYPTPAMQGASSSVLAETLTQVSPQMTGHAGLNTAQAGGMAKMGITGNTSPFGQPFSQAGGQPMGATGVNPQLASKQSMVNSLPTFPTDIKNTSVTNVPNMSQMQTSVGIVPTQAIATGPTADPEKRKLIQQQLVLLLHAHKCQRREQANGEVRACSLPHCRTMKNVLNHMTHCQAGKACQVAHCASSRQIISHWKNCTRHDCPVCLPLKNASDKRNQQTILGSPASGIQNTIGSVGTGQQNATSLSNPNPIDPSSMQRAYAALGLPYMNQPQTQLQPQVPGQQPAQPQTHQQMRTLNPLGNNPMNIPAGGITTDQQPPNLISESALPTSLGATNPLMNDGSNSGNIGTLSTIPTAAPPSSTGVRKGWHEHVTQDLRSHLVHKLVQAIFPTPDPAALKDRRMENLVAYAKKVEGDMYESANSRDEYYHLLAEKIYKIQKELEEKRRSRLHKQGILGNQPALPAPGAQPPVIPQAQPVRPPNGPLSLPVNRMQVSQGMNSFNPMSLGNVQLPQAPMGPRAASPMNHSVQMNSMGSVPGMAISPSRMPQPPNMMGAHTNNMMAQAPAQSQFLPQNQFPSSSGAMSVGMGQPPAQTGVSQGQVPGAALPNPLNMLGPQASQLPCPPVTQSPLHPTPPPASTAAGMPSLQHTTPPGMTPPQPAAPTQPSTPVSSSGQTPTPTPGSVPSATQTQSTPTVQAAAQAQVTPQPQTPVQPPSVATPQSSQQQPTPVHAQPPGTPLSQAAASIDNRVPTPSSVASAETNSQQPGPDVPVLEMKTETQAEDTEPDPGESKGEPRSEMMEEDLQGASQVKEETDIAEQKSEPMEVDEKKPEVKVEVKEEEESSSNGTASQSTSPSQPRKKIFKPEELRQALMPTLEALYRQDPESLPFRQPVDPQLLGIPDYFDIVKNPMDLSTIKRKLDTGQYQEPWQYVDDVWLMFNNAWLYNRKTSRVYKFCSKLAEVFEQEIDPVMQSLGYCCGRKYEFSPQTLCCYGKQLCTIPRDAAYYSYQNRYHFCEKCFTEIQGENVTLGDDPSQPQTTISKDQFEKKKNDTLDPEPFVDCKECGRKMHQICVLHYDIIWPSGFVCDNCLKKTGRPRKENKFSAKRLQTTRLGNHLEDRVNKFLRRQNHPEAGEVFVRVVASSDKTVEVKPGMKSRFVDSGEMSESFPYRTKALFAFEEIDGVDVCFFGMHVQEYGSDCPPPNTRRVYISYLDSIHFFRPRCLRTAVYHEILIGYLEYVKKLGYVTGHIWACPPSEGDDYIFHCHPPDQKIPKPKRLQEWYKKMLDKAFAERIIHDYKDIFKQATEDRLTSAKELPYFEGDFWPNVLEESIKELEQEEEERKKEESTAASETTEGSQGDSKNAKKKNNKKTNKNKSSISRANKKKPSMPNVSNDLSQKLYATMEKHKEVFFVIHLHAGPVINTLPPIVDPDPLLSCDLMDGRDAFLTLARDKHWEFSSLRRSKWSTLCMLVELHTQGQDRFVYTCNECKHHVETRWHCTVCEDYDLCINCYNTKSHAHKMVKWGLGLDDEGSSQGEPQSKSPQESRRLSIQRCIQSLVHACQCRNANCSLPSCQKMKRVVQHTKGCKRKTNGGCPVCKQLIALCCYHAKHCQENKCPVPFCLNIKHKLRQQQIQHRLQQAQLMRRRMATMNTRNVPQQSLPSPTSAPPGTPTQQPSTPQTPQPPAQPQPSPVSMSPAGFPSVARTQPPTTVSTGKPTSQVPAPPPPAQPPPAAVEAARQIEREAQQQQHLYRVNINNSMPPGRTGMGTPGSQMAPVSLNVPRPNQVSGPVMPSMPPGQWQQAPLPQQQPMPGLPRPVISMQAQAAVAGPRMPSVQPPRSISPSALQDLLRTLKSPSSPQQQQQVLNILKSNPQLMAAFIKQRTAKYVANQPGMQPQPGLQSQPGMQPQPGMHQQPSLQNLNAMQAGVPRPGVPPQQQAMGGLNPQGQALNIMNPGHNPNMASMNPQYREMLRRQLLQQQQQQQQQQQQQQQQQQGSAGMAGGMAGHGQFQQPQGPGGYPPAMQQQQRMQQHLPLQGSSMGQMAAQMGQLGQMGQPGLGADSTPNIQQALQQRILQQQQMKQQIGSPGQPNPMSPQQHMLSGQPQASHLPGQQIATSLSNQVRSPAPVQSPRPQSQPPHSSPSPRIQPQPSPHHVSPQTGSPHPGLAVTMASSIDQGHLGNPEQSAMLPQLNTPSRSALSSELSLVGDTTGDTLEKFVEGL
Outline: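 HEK 293T cells were co-transfected with HA-CBP and Flag-p53 (Fugene 6), then treated with test compound at several concentrations, with or without doxorubicin. CBP was immunoprecipitated on HA-agarose beads. Co-precipitated p53 was detected by western blot with anti-Flag antibody.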

[5] = tested on: p53 target genes; test: RT-PCR array analysis of p53 target genes in U2OS cells; format: cell-based, human
[6] = tested on: primary neonatal rat cardiomyocytes; test: TUNEL apoptosis assay in cardiomyocytes; format: cell-based
Outline: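 Ventricular myocytes came from 1–2-day-old Sprague-Dawley rats: trypsin overnight at 4°C, collagenase 45 min at 37°C, two preplating rounds. Cells were grown in DMEM/F12 with 10% horse serum and 5% FCS, switched after 48 h to DMEM/F12 with 1% ITS and 0.1% BSA. Doxorubicin was given 24 h ± test compound. Cells on coverslips were fixed in 4% PFA/PBS, permeabilised with 0.5% Tween 20 for 10 min, and TUNEL-labelled with FITC-nucleotide. Triplicates on three days.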

[7] = tested on: p53; test: immunoblot of doxorubicin-treated cardiomyocytes; format: cell-based; conditions: primary neonatal rat cardiomyocytes
Outline: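 Neonatal rat ventricular myocytes (1–2-day-old Sprague-Dawley pups) were isolated by trypsin then collagenase digestion and enriched by two preplating rounds. They were cultured in DMEM/F12 with 10% horse serum and 5% FCS, then after 48 h in DMEM/F12 with 1% ITS and 0.1% BSA. Cells were exposed to doxorubicin with or without test compound and immunoblotted for activated p53 and H2AX Ser139 phosphorylation.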

[8] = tested on: CBP/p300; format: biochemical; conditions: histone H3 peptide substrate; data not shown
[9] = U2OS cells, 50 or 100 μM, 24 hours
[10] = nuclear extracts from U2OS cells

- IC50 ([1]; Homo sapiens, U2OS, read-out: IC50 inhibition of p53-induced p21 activation): 5 µM
- inhibition of p53 binding to CBP [4]: inhibiting in a dose-dependent manner
- direct inhibition of lysine acetyltransferase activity [8]: ruled out
Structure (SMILES): Cc1cc(N=Nc2cc(S(=O)(=O)O)c(C)cc2C)c(N)cc1O [Ischemin / MS120, 5-(2-amino-4-hydroxy-5-methyl-phenylazo)-2,4-dimethyl-benzenesulfonic acid]
- suppression of p21 expression ([1]; U2OS cells, doxorubicin, 50 μM): nearly completely suppresses
- prevention of doxorubicin-induced cell cycle arrest (BRDU incorporation) ([2]; 50 μM compound, doxorubicin 5 μM, U2OS cells, 24 hours): almost completely prevented
- toxicity to the cells ([2]; U2OS cells, 50 μM): not toxic
- expression of p53 target genes p21, PUMA and 14-3-3s induced by doxorubicin [3, 9]: significantly decreased
- levels of p53 protein, p53S15p and p53K382ac induced by doxorubicin [3, 9]: marked reduction
- level or functional phosphorylation state of ATM and CHK1 ([3]; U2OS cells, doxorubicin): did not affect
- H3 acetylation at Lys9 [3, 10]: decrease
- histone H3 phosphorylation at Ser10 [3, 10]: increase
- doxorubicin-induced expression of p53 target genes (CCNE2, CCNG2, CDC2, CDC25A, CDKN1A, CDKN2A, GADD45A, E2F1, E2F3, PCNA, SESN1, SESN2) [5]: differentially reduce
- toxicity of its own [6]: no toxicity of its own
- inhibition of doxorubicin-induced apoptosis ([6]; doxorubicin 24 hours): effectively inhibit
- doxorubicin induced p53 activation [7]: able to inhibit
- H2AX phosphorylation at Ser139 ([7]; doxorubicin): did not alter

Structure (SMILES): COc1cccc2c1C(=O)c1c(O)c3c(c(O)c1C2=O)C[C@@](O)(C(=O)CO)C[C@@H]3O[C@H]1C[C@H](N)[C@H](O)[C@H](C)O1 [doxorubicin, reference compound]
- decrease of BRDU incorporation ([2]; doxorubicin treatment of U2OS cells): 45%
